Reference: ChEMBL document CHEMBL3098049, “Concise synthesis and biological evaluation of 2-Aroyl-5-amino benzo[b]thiophene derivatives as a novel class of potent antimitotic agents” (J Med Chem, 2013)
Calls of active or inactive are those of the source. No cut-off for these calls is given here.

What was measured:
[1] = Inhibition of bovine brain tubulin polymerization preincubated for 15 mins followed by GTP addition measured for 20 mins by turbidometric analysis; set-up: species or system Bos taurus
Tubulin (Homo sapiens) [2] = biological target: T1, Tubulin (Homo sapiens) (UniProt P68371+Q9H4B7+P0DPH7+P68366+Q13509+Q71U36+P04350+Q3ZCM7+P07437+P68363+Q9BQE3+Q6PEY2+Q13885+Q9BVA1+Q9BUF5); assay: Displacement of [3H]-colchicine from tubulin (unknown origin) at 5 uM after 10 mins relative to control; assay type: protein-complex assay
MNNG-HOS [3] = assay: Antitumor activity against human MNNG-HOS cells xenografted in Balb/c-nu mouse assessed as reduction in tumor weight at 50 mg/kg, ip administered once every 3 days for 9 days measured after day 18; assay type: functional, organism-based; set-up: dose 50 mg/kg; conditions: HOS-TE85
Method in brief: (§1)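 MNNG/HOS osteosarcoma cells grown to exponential phase, suspended in FBS-free MEM (10⁷ cells/mL), 0.1 mL injected into back hypodermis of nude mice. At ~100 mm³, 12 mice randomised to three groups (vehicle, CA-4P in isotonic saline, test in 5% DMSO/olive oil). 50 mg/kg ip at 0.01 mL/g on days 0, 3, 6, 9. Tumour volume and body weight tracked; tumours excised and weighed day 18; […].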

HeLa [4] = assay: Cell cycle arrest in human HeLa cells assessed as accumulation at G2/M phase after 24 hrs by propidium iodide staining-based flow cytometric analysis; assay type: functional
Method in brief: (§2)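 HeLa cells (5 × 10⁵) treated for 24 h. Harvested, fixed in 70% ethanol chilled to 0 °C, then suspended in RNase with 0.1% Triton X-100. DNA stained with PI, analysed by flow cytometry as DNA-content histograms. Mean of three independent experiments.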

HeLa [5] = assay: Downregulation of Bcl-2 protein expression in human HeLa cells at 10 to 100 nM after 24 to 48 hrs by Western blot analysis; assay type: functional, cell-based
Method in brief: (§3)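 HeLa cultures treated 24 or 48 h, washed in cold PBS, lysed 30 min at 0 °C, clarified at 15000g. 20 μg protein run on 7.5−15% gradient SDS-PAGE and blotted to PVDF. Primary antibodies 2 h at room temperature, peroxidase secondary 60 min, ECL detection. Membranes stripped and reprobed for β-actin as loading control.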

Tubulin (Homo sapiens) [6] = biological target: T1, Tubulin (Homo sapiens); assay: Displacement of [3H]-colchicine from tubulin (unknown origin) at 1 uM after 10 mins relative to control; assay type: protein-complex assay
[7] = Selectivity ratio of IC50 for HUVEC to IC50 for human HeLa cells; assay type: ADME, cell-based; conditions: HUVEC and HeLa cells, read-out: Ratio IC50
HeLa [8] = assay: Induction of apoptosis in human HeLa cells after 24 to 48 hrs by annexin-V-FITC/propidium iodide staining-based flow cytometric analysis; assay type: functional, cell-based
Method in brief: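 HeLa cells treated 24 or 48 h, stained with annexin-V-FITC and PI, analysed by flow cytometry. Excitation 488 nm; emission 525 nm for FITC, 585 nm for PI. Gating separates live, early apoptotic, late apoptotic and necrotic cells. Mean of three independent experiments.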

HeLa [9] = assay: Cell cycle arrest in human HeLa cells assessed as accumulation at G2/M phase at 15 to 30 nM after 24 hrs by propidium iodide staining-based flow cytometric analysis relative to control; assay type: functional; method in brief: as §2
HeLa [10] = assay: Cell cycle arrest in human HeLa cells assessed as accumulation at G2/M phase at 10 nM after 24 hrs by propidium iodide staining-based flow cytometric analysis; assay type: functional; method in brief: as §2
MNNG-HOS [11] = assay: Cytotoxicity against human MNNG-HOS cells; assay type: functional, cell-based; conditions: HOS-TE85
HeLa [12] = assay: Induction of apoptosis in human HeLa cells assessed as caspase-3 cleavage at 10 to 100 nM after 24 to 48 hrs by Western blot analysis; assay type: functional, cell-based; method in brief: as §3
[13] = Selectivity ratio of IC50 for HUVEC to IC50 for human Molt4/C8 cells; assay type: ADME, cell-based; conditions: HUVEC and Molt4/C8 cells, read-out: Ratio IC50
PBL = assay: Cytotoxicity against resting phase of human PBL assessed as growth inhibition after 72 hrs by MTT assay; assay type: cell-based
Method in brief: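 Human PBL from healthy donors were isolated on a density gradient, washed, and held overnight in RPMI-1640 with 10% FBS. For proliferating cultures, nonadherent cells were resuspended at 5 × 10⁵ cells/mL with 2.5 μg/mL PHA; resting PBL received no PHA. Cells were exposed to varying compound concentrations, and viability was read by MTT after 72 h. IC50 is the concentration reducing growth by 50%, as the mean of three independent experiments.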

MNNG-HOS [14] = assay: Antitumor activity against human MNNG-HOS cells xenografted in Balb/c-nu mouse assessed as tumor growth inhibition at 50 mg/kg, ip measured on day 18 relative to vehicle-treated control; assay type: functional; conditions: HOS-TE85, ip, 432 h, route intraperitoneal, read-out: TGI; method in brief: as §1
HeLa [15] = assay: Induction of DNA damage in human HeLa cells assessed as upregulation of gamma-H2A.X protein expression at 10 nM after 48 hrs by Western blot analysis; assay type: functional, cell-based; method in brief: as §3
[16] = biological target: T2, M-phase inducer phosphatase 3 (Homo sapiens) (UniProt P30307); assay: Increase of cdc25c phosphorylation at Ser216 in human HeLa cells at 10 to 100 nM after 48 hrs by Western blot analysis; assay type: cell-based; method in brief: as §3
T2 sequence (whole entry): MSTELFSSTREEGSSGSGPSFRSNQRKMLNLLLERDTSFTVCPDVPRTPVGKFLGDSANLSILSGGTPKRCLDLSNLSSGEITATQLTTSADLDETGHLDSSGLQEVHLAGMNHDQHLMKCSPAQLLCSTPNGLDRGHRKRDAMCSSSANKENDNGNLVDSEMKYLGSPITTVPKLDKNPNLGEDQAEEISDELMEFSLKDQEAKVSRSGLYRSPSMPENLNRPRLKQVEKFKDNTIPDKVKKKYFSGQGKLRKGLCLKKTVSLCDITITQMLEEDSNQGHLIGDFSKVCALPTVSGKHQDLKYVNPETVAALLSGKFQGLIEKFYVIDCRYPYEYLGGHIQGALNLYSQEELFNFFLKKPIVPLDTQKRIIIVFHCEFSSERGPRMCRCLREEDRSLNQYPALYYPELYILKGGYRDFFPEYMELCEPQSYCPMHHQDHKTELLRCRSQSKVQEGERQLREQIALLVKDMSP

[17] = Cytotoxicity against human CEM/0 cells assessed as growth inhibition after 48 hrs by coulter counting analysis; assay type: functional, cell-based; conditions: CCRF-CEM
[18] = biological target: T2, M-phase inducer phosphatase 3 (Homo sapiens); assay: Increase of cdc25c phosphorylation at Ser216 in human HeLa cells at 10 to 100 nM after 24 hrs by Western blot analysis; assay type: cell-based; method in brief: as §3
HeLa [19] = assay: Induction of mitochondrial ROS generation in human HeLa cells at 15 to 250 nM by H2-DCFDA staining-based flow cytometric analysis; assay type: functional, cell-based; conditions: TDE = time-dependent effect
Method in brief: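 HeLa cells incubated 24 or 48 h with compound, stained with H₂-DCFDA, and intracellular ROS measured by flow cytometry. Mean of three independent experiments.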

HeLa [20] = assay: Induction of mitochondrial membrane depolarization in human HeLa cells after 24 to 48 hrs by JC-1 staining-based fluorescence assay; assay type: functional, cell-based
Method in brief: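 HeLa cells treated 24 or 48 h, then stained with JC-1. Cells with depolarised mitochondria quantified by flow cytometry. Mean of three independent experiments.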

In the case of `COc1cc(C(=O)c2cc3cc(N)cc(OC)c3s2)cc(OC)c1OC`, the IC50 [1] is reported as 520 nM, the inhibition (Tubulin (Homo sapiens) [2]) is reported as 97% and the Activity (MNNG-HOS [3]) is reported as “Active”. The Activity (HeLa [4]) was “Dose-dependent effect”, the Activity (HeLa [5]) was “Active” and the inhibition (Tubulin (Homo sapiens) [6]) was 89%. For the same compound, the selectivity ratio [7] was 460, the Activity (HeLa [8]) was “Dose-dependent effect” and the Activity (HeLa [9]) was over 80%. For the same compound, the Activity (HeLa [10]) was “Active”, the IC50 (MNNG-HOS [11]) was 1 nM and the Activity (HeLa [12]) was “Active”. It also gave a selectivity ratio [13] of 460, an IC50 (PBL) of 24700 nM and an inhibition in vivo at 50 mg/kg (MNNG-HOS [14]) of 62%. For the same compound, the Activity (HeLa [15]) was “Active”, the Activity [16] was “inactive” and the IC50 [17] was 4.1 nM. The Activity [18] was “Active”, the Activity (HeLa [19]) was “tde” and the Activity (HeLa [20]) was “Dose-dependent effect”.
